High-throughput results (PubChem BioAssay)
TbHK1 inh: blocks Trypanosoma brucei hexokinase 1 activity | AID 1430 | 220,000 compounds, 0.11% hits | inhibition, % at 10 µM | recombinant TbHK1, G6PDH-coupled NADH A340;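 active = inhibition of 50% or more in the single-dose primary screen; inactive = inhibition below 50%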
p47phox inh: blocks human p47phox regulatory protein of NADPH oxidases. P14598. p47phox/p22phox peptide binding, fluorescence polarization, 2 h. inhibition, % at 24.7 µM. 220,000 compounds, 0.53% hits. AID 1274;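 active = inhibition above about 30%, limit read from the data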;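 also: 0% = p47phox with labelled peptide and 100% = labelled peptide alone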
Target sequence (P14598 whole entry, looked up): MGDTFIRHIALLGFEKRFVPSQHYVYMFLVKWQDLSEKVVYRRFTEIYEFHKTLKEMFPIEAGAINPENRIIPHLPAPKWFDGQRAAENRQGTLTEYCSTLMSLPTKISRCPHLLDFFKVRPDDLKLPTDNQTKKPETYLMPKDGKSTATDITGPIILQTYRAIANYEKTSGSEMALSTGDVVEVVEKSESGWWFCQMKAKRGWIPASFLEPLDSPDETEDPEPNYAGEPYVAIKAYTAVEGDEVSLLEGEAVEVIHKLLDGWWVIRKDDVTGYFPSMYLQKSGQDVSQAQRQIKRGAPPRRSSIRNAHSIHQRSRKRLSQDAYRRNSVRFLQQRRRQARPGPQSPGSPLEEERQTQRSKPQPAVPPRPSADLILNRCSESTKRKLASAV
SDO1 yeast rescue: sdo1-depleted yeast growth rescue; S. cerevisiae sdo1-depleted JHY4D growth rescue, OD600 30 h; hits give high values; pdr5 snq2 efflux-pump mutant strain; z-score at 10 µM; 140,000 compounds, 0.21% hits;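 active = z-score above 3 at both the 24 hr and the 30 hr optical density reads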;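 also: z-score against mean and SD of all compound wells on the same plate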
Yeast growth inh: yeast BB579 growth reduction in restrictive medium; S. cerevisiae BB579 growth, OD615, 48 h; inhibition, % at 10 µM; 140,000 compounds, 0.51% hits; AID 804;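 active = inhibition above a set limit, 3 SD over the mean compound inhibition, cut at about 44% in these data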
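Test system: DeaD yeast strain BB579 / Buffer or medium: restrictive glucose-based CSMM-D medium / Doses: single 10 µM dose / Schedule: 4 h cell preincubation, 48 h compound exposure, 30 °C humidified / Technique: culture absorbance at 615 nm / Controls: amphotericin B positive control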
Yeast lifespan up: extends the lifespan of yeast. 130,000 compounds, 0.68% hits. S. cerevisiae growth with nicotinamide, OD615; deaD strain in restrictive glucose medium. AID 775. inhibition of the nicotinamide effect, % at 10 µM;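 active = inhibition above a set limit, placed 3 SD over the median of all compounds, cut at about 26% in these data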;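 also: 0% = nicotinamide-treated wells and 100% = cells grown without nicotinamide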
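Assay system: engineered S. cerevisiae DeaD replicative-lifespan strain, galactose-grown log-phase cells; Buffer or medium: CSMM-D glucose medium, restrictive; Probe or stimulus: nicotinamide 1.5 mM; Compound: single dose 10 µM compound, 0.25% DMSO; Schedule: 4 h preincubation then 48 h treatment at 30 °C; Technique: OD615 measurement.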
RBBP9 inhibitor: blocks human serine hydrolase RBBP9; recombinant RBBP9, FP-Rh probe fluorescence polarization; inhibition, % at 7.94 µM; 220,000 compounds, 0.2% hits; AID 1515; O75884;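 active = inhibition above the campaign mean of all tested compounds plus 3 SD, cut at about 14% in these data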;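 also: plate controls were DMSO wells with RBBP9 for no effect and wells lacking RBBP9 protein for full effect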
Target sequence (O75884 whole entry, looked up): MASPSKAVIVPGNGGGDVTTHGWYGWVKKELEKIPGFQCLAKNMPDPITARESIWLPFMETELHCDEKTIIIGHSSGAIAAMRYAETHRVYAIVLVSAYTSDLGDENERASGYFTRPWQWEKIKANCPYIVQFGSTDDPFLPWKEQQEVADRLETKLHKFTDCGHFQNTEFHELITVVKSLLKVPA
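Test system: recombinant human RBBP9; Timing: 30 min then 45 min, 25 °C; Detection: fluorescence polarization; Control set: RBBP9 with DMSO as uninhibited control, no-protein wells as full inhibition; Compound dosing: one concentration, 7.94 µM nominal, 0.794% DMSO; Probe or stimulus: FP-Rh activity-based probe, 375 nM before mixing.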
SDO1 rescue DR: SDO1-depleted yeast growth rescue confirmation; shares compounds with SDO1 yeast rescue; S. cerevisiae JHY4D (SDO1-depleted) growth rescue, OD600, 30 h; hits give high values; efflux-deficient strain, SNQ2 and PDR5 mutated; OD recovery (test concentration not listed); 440 compounds, 44% hits;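 active = yeast growth recovered at 30 hours, either rising with dose fitted slope above 0.001 or with average optical density gain above 0.07, some results past the limit were not filed as active; inactive = growth falling with dose or no effect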;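 also: gain in OD600 from 0 h to 30 h averaged across all seven doses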
G6PDH ctr: counter-screen for TbHK1 inhibitors: Leuconostoc G6PDH inhibition. shares compounds with TbHK1 inh. inhibition, % at 10 µM. purified G6PDH, NADH absorbance, 1 h. 210 compounds, 7% hits;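 active = at least 50% inhibition in the glucose-6-phosphate dehydrogenase coupled counterscreen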
TbHK1 rescreen: T. brucei hexokinase 1 inhibition, rescreen | shares compounds with TbHK1 inh | recombinant TbHK1, G6PDH-coupled NADH A340 absorbance | inhibition, % at 10 µM | 210 compounds, 10% hits;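 active = inhibition of at least 50% in both of the two screening runs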;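 also: 0% and 100% set by the maximum and minimum signal control wells on each plate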
RBBP9 confirm: human RBBP9 inhibition, confirmation; inhibition, % at 7.94 µM; recombinant RBBP9, FP-Rh probe fluorescence polarization; shares compounds with RBBP9 inhibitor; 410 compounds, 36% hits;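 active = inhibition above the hit cutoff derived for the primary screen, cut at about 15% in these data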;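 also: 0% = RBBP9 with DMSO and 100% = wells lacking RBBP9 protein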
* hit, by the source's call; . = not tested or not shown; [ ] = remark or other dose. An excerpt weighted towards active compounds, which were near 1.6% of everything screened.

SMILES | TbHK1 inh | p47phox inh | SDO1 yeast rescue | Yeast growth inh | Yeast lifespan up | RBBP9 inhibitor | others
COCCCN1CCN(c2nnc3n2-c2sc(Br)cc2C(c2ccccc2Cl)=NC3)CC1 | -3 | -13 | 1.3 | -26 | 50* | -13
COc1cc(/C=C/[N+](=O)[O-])ccc1O | -14 | -15 | -1.2 | 25 | 35* | -9
O=C1NC(=O)N(Cc2ccc(F)cc2)C(=O)/C1=C\c1ccc(N2CCCC2)cc1 | -20 | 193* | . | . | . | -13
O=C(c1ccc(Cl)cc1)C1CCCN(Cc2cccc3ncccc23)C1 (configuration not stated) | 1 | -9 | . | . | . | 6
CC(=O)OC1N=C(c2ccccc2)c2cc(Br)ccc2N(C)C1=O (configuration not stated) | -6 | 32* | -0.29 | -29 | -10 | 1
Cc1nn(Cc2ccc(Cl)cc2Cl)c(Cl)c1C(=O)Nc1ccc(OC(F)F)cc1 | -5 | -10 | -0.22 | -25 | 1 | -10
O=C(O)[C@H]1NC[C@H]2C[C@H]21 | -5 | -7 | . | . | . | 0
CN(C)c1ccc(/C=C2/C(=O)NC(=O)N(Cc3ccco3)C2=O)cc1 | -19 | 78* | -0.05 | 10 | 8 | -6
CCN1/C(=C\C=C\C2=[N+](CC)c3ccccc3C2(C)C)C(C)(C)c2ccccc21 | 8 | -234 | -2.2 | -16 | 22 | 100* | RBBP9 confirm=-50
Cc1ccc(S(=O)(=O)N(c2cc(Cl)c(O)c(Cl)c2)P(=O)(OC(C)C)OC(C)C)cc1 | 2 | 9 | . | . | . | -4
CC(C)n1c(=O)c(C=Nc2ccc(F)cc2)c(O)n(Cc2ccco2)c1=O | -22 | -19 | 0.67 | -28 | -5 | -11
CSc1ccc(C(c2c(O)c3ccccc3oc2=O)c2c(C)n(C)n(-c3ccccc3)c2=O)cc1 (configuration not stated) | -1 | -12 | . | . | . | 0
O=C1NC(=O)N(c2ccccc2)C(=O)/C1=C/c1ccc(Sc2ccccc2)o1 | 16 | -33 | -0.95[9 µM] | 12 | 32* | -49
O=c1[nH]c(=O)n(CCC2=CCCCC2)c(O)c1C=NCc1cccnc1 | 56* | -1 | -0.68 | 4 | -8 | -8 | G6PDH ctr=-9;TbHK1 rescreen=-6
CCN(CC)c1ccc(/C=C2\C(=O)NC(=O)N(CC3CCCO3)C2=O)cc1 (configuration not stated) | -56 | -116 | 0.52 | -11 | -3 | -3
CCOC(=O)c1cc(CC)sc1/N=C/c1c(O)[nH]c(=S)[nH]c1=O | 0 | -250 | 14* | -19 | -3 | 0 | SDO1 rescue DR=0.069
NC(=O)CS(=O)C(c1ccccc1)c1ccccc1 (configuration not stated) | . | -13 | . | . | . | -6
O=C(C(=O)N1CCOCC1)c1cn(Cc2ccc(F)cc2)c2ccccc12 | -25 | -5 | . | . | . | -6
CCOC(=O)C1CCCN(c2ccc([N+](=O)[O-])c3nonc23)C1 (configuration not stated) | -15 | -243 | . | . | . | 19* | RBBP9 confirm=31*
Cn1c(O)c(C=NC2CCCCCC2)c(=O)[nH]c1=S | -29 | -4 | . | . | . | -2
Nc1cc(Cl)c2nonc2c1[N+](=O)[O-] | -12 | -15 | 0.18 | -14 | 37* | -4
CCN1C(=O)C(=C/C=C/c2ccco2)C(=O)N(CC)C1=S | -1 | -300 | -0.97 | -30 | 34* | -33
CC(=O)OC1N=C(c2ccccc2)c2cc(Br)ccc2NC1=O (configuration not stated) | -4 | -1 | 0.25 | 1 | -25 | 1
CCCCCCC(=O)c1c(O)n(-c2ccc(OC)cc2)c(=O)[nH]c1=O (tested in a mixture with another compound) | -11 | -11 | . | . | . | -5
CCN(CC)c1ccc(/C=C2/C(=O)NC(=O)N(Cc3ccco3)C2=O)cc1 | -21 | 168* | 1.5 | -5 | -1 | -3
SMILES | TbHK1 inh | p47phox inh | SDO1 yeast rescue | Yeast growth inh | Yeast lifespan up | RBBP9 inhibitor | others
CC(C)N1CCN(c2ccc(O)cc2)CC1 | 34 | 7 | 0.81 | -12 | 1 | 15* | RBBP9 confirm=-1
Cc1ccnc(-n2c(C)cc(C=C3C(=O)N(C)C(=S)N(C)C3=O)c2C)c1 | -22 | -26 | 0.1 | -29 | 30* | 4
O=C1/C(=C\c2ccc([N+](=O)[O-])cc2)N2CCC1CC2 | -12 | -1 | 0.12 | -41 | 35* | -6
CCCCn1c(NC(=O)c2ccco2)c(C(=O)OCC)c2nc3ccccc3nc21 | -14 | -14 | 0.47 | -32 | -17 | -4
Cn1c(O)c(C=NCCN2CCNCC2)c(=O)[nH]c1=O | -8 | 3 | . | . | . | 3
Cc1c(C(c2ccc(Br)cc2)c2c(O)c3ccccc3oc2=O)c(=O)n(-c2ccccc2)n1C (configuration not stated) | -6 | 53* | . | . | . | -4
CCc1nnc(NS(=O)(=O)c2ccc(N=Cc3c(O)n(-c4ccc(Cl)cc4)c(=O)[nH]c3=O)cc2)s1 | -9 | -4 | . | . | . | -10
CN(C)C(=O)Oc1ccc(-c2cn3cc(Cl)ccc3n2)cc1 | -11 | 3 | 1.1 | -28 | -6 | -14
O=C1NC(=S)N(c2ccccc2)C(=O)C1C(c1ccncc1)C1C(=O)NC(=S)N(c2ccccc2)C1=O (configuration not stated) | -3 | -12 | . | . | . | -11
Cc1ccccc1OCCCn1cc(C(=O)C(=O)N2CCOCC2)c2ccccc21 | -12 | -5 | . | . | . | 0
CN(C)c1nc(-c2ccccc2)[n+](C)s1 | -5 | -2 | 0.62 | -13 | 1 | 1
CN1CCN(C(=O)COc2ccc(N(C)S(=O)(=O)c3ccc(F)cc3)cc2)CC1 | -4 | -4 | . | . | . | 4
COc1ccccc1N(CC(=O)NC1CCCCC1)C(=O)c1cnn(C(C)C)c1 | -6 | 33* | 0.23 | -11 | -4 | 3
O=P(O)(O)COc1ccccc1O | 73* | 7 | 0.08 | 14 | -14 | -8 | G6PDH ctr=-8;TbHK1 rescreen=-1
C[C@H]1CC[C@@]2(C)[C@@H](CC[C@@H]3[C@@H]2CC[C@]2(C)[C@@H](O)CC[C@@H]32)C1 | -14 | -2 | . | . | . | -4
O=C1NC(=O)N(CCC2=CCCCC2)C(=O)/C1=C\c1cccs1 | 38 | -42 | -0.87 | 2 | 63* | 4
CCCCn1c(NS(=O)(=O)c2ccc(C)cc2)c(C(=O)OCC)c2nc3ccccc3nc21 | -5 | -6 | -1.2 | -75 | 93* | -1
Cc1ccc(-c2nc(N3CCOCC3)s[n+]2-c2ccccc2)cc1 | 9 | 38* | 0.26 | -36 | 10 | -3
